Source: ChEMBL document CHEMBL3808334, “Synthesis and in vitro evaluation of novel triazine analogues as anticancer agents and their interaction studies with bovine serum albumin” (Eur J Med Chem, 2016)

Columns and labels:
Type in all cases: functional
[1] = Growth inhibition of human HOP92 cells assessed as cell growth at 10^-8 M incubated for 48 hrs by sulforhodamine B assay; conditions: HOP-92, 48 h, read-out: Activity
[2] = Growth inhibition of human HCC2998 cells assessed as cell growth at 10^-6 M incubated for 48 hrs by sulforhodamine B assay; conditions: HCC 2998, 48 h, read-out: Activity
Method in brief: (§1)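 Cells seeded at 5,000–40,000/well according to doubling time and preincubated 24 h at 37 °C, 5% CO2. Time-zero plates were TCA-fixed. DMSO concentrate was diluted in medium with 50 µg/ml gentamicin to give five concentrations (10-fold or ½ log steps), then exposed 48 h. Cells were TCA-fixed, stained with 0.4% SRB and read at 515 nm. Percent growth was taken against time-zero and control; GI50, TGI and LC50 derived.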

[3] = Growth inhibition of human HL-60(TB) cells incubated for 48 hrs by sulforhodamine B assay; conditions: HL-60, 48 h
Method in brief: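 Five-concentration, 48 h SRB screen (10-fold or ½-log dilutions from a 400× DMSO concentrate; 24 h preincubation at 37 °C, 5% CO₂; time-zero plate; A515). GI50 was solved from (Ti−Tz)/(C−Tz)×100 = 50. TGI was taken where Ti = Tz, and LC50 from (Ti−Tz)/[…].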

[4] = Growth inhibition of human BT549 cells assessed as cell growth at 10^-4 M incubated for 48 hrs by sulforhodamine B assay; conditions: BT-549, 48 h, read-out: Activity
Method in brief: (§2)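 Five-dose assay: five concentrations from 10-fold or ½-log serial dilutions. Cells are plated at 5,000–40,000 per well according to doubling time, grown 24 h, then exposed 48 h at 37 °C, 5% CO₂. Fixed with cold 50% TCA (final addition) for 60 min at 4 °C and stained with 0.4% SRB in 1% acetic acid. Bound dye is solubilized in 10 mM Tris base and read at 515 nm. GI₅₀ is where [(Ti−Tz)/(C−Tz)]×100 = 50, with a time-zero plate as Tz.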

[5] = Growth inhibition of human RPMI8226 cells assessed as cell growth at 10^-6 M incubated for 48 hrs by sulforhodamine B assay; conditions: RPMI-8226, 48 h, read-out: Activity
HT-29 = assay: Growth inhibition of human HT-29 cells assessed as cell growth at 10^-7 M incubated for 48 hrs by sulforhodamine B assay; conditions: HT-29, 48 h, read-out: Activity
MDA-MB-468 = assay: Growth inhibition of human MDA-MB-468 cells assessed as cell growth at 10^-8 M incubated for 48 hrs by sulforhodamine B assay; conditions: MDA-MB-468, 48 h, read-out: Activity
[6] = Growth inhibition of human HCT15 cells assessed as cell growth at 10^-8 M incubated for 48 hrs by sulforhodamine B assay; conditions: HCT-15, 48 h, read-out: Activity; method in brief: as §1
[7] = Growth inhibition of human OVCAR3 cells assessed as cell growth at 10^-8 M incubated for 48 hrs by sulforhodamine B assay; conditions: OVCAR-3, 48 h, read-out: Activity
[8] = Growth inhibition of human SF539 cells assessed as cell growth at 10^-4 M incubated for 48 hrs by sulforhodamine B assay; conditions: SF-539, 48 h, read-out: Activity
[9] = Growth inhibition of human HCT116 cells assessed as cell growth at 10^-5 M incubated for 48 hrs by sulforhodamine B assay; conditions: HCT-116, 48 h, read-out: Activity; method in brief: as §1
[10] = Growth inhibition of human HCT15 cells assessed as cell growth at 10^-5 M incubated for 48 hrs by sulforhodamine B assay; conditions: HCT-15, 48 h, read-out: Activity; method in brief: as §1
[11] = Growth inhibition of human COLO205 cells assessed as cell growth at 10^-8 M incubated for 48 hrs by sulforhodamine B assay; conditions: COLO 205, 48 h, read-out: Activity; method in brief: as §1
NCI-H23 = assay: Growth inhibition of human NCI-H23 cells incubated for 48 hrs by sulforhodamine B assay; conditions: NCI-H23, 48 h
Method in brief: (§3)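 Cells were plated at 5,000–40,000 per well according to doubling time and preincubated 24 h at 37 °C in 5% CO2; time-zero plates were then TCA-fixed. Five concentrations (10-fold or ½-log dilutions, DMSO stock) were incubated 48 h. Cells were TCA-fixed, stained with 0.4% SRB and read at 515 nm. GI50 was taken where [(Ti−Tz)/(C−Tz)]×100 = 50.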

[12] = Growth inhibition of human SW620 cells assessed as cell growth at 10 uM incubated for 48 hrs by sulforhodamine B assay; conditions: SW-620, 48 h, read-out: Activity
[13] = Growth inhibition of human RPMI8226 cells assessed as cell growth at 10 uM incubated for 48 hrs by sulforhodamine B assay; conditions: RPMI-8226, 48 h, read-out: Activity
[14] = Growth inhibition of human SNB19 cells assessed as cell growth at 10^-5 M incubated for 48 hrs by sulforhodamine B assay; conditions: SNB-19, 48 h, read-out: Activity
[15] = Growth inhibition of human RXF393 cells assessed as cell growth at 10^-6 M incubated for 48 hrs by sulforhodamine B assay; conditions: RXF 393, 48 h, read-out: Activity
[16] = Growth inhibition of human RXF393 cells assessed as cell growth at 10^-8 M incubated for 48 hrs by sulforhodamine B assay; conditions: RXF 393, 48 h, read-out: Activity
[17] = Growth inhibition of human SF539 cells incubated for 48 hrs by sulforhodamine B assay; conditions: SF-539, 48 h; method in brief: as §3
[18] = Growth inhibition of human TK10 cells assessed as cell growth at 10 uM incubated for 48 hrs by sulforhodamine B assay; conditions: TK-10, 48 h, read-out: Activity
[19] = Growth inhibition of human CNS cancer cells incubated for 48 hrs by sulforhodamine B assay; conditions: Cancer cell lines; for CC50: read-out: LC50 (the source's name); method in brief: as §2
[20] = Growth inhibition of human COLO205 cells assessed as cell growth at 10^-5 M incubated for 48 hrs by sulforhodamine B assay; conditions: COLO 205, 48 h, read-out: Activity; method in brief: as §1
[21] = Growth inhibition of human OVCAR4 cells assessed as cell growth at 10 uM incubated for 48 hrs by sulforhodamine B assay; conditions: OVCAR-4, 48 h, read-out: Activity
[22] = Growth inhibition of human LOXIMVI cells assessed as cell growth at 10 uM incubated for 48 hrs by sulforhodamine B assay; conditions: LOX IMVI, read-out: Activity
[23] = Growth inhibition of human SKOV3 cells assessed as cell growth at 10^-8 M incubated for 48 hrs by sulforhodamine B assay; conditions: SK-OV-3, 48 h, read-out: Activity
[24] = read-out: LC50 (the source's name)
[25] = read-out: pLC50 (the source's name) (converted)

Fc1ccc(-c2nc(Nc3ccc(-c4nc5ccccc5[nH]4)cc3)nc(N3CCOCC3)n2)cc1
growth at 0.01 µM [1]: 96% | growth at 1 µM [2]: 94% | GI50 ([3]; read-out: GI50): 1.94 µM | LC50 ([3]; read-out: LC50): > 100 µM | TGI ([3]; read-out: TGI): 5.67 µM | GI50 ([3]; read-out: pGI50 (converted)): 1.95 µM | LC50 ([3]; read-out: pLC50 (converted)): > 100 µM | TGI ([3]; read-out: pTGI (converted)): 5.62 µM | growth at 100 µM [4]: -28% | growth at 1 µM [5]: 77% | growth at 0.1 µM (HT-29): 96% | growth at 0.01 µM (MDA-MB-468): 97% | growth at 0.01 µM [6]: 97% | growth at 0.01 µM [7]: 102% | growth at 100 µM [8]: -84% | growth at 10 µM [9]: -84% | growth at 10 µM [10]: -35% | growth at 0.01 µM [11]: 100% | GI50 (NCI-H23; read-out: GI50): 2.57 µM | CC50 (NCI-H23; [24]): > 100 µM | TGI (NCI-H23; read-out: TGI): 9.9 µM | GI50 (NCI-H23; read-out: pGI50 (converted)): 2.57 µM | CC50 (NCI-H23; [25]): > 100 µM | TGI (NCI-H23; read-out: pTGI (converted)): 10 µM | growth at 10 µM [12]: 3.57% | growth at 10 µM [13]: -13.8% | growth at 10 µM [14]: 15% | growth at 1 µM [15]: 24% | growth at 0.01 µM [16]: 102% | GI50 ([17]; read-out: GI50): 1.63 µM | CC50 [17, 24]: 8.47 µM | TGI ([17]; read-out: TGI): 3.72 µM | GI50 ([17]; read-out: pGI50 (converted)): 1.62 µM | CC50 [17, 25]: 8.51 µM | TGI ([17]; read-out: pTGI (converted)): 3.72 µM | growth at 10 µM [18]: 43.9% | GI50 [19]: 2.23 µM | TGI [19]: 11.8 µM | CC50 [19]: 8.47 µM | growth at 10 µM [20]: -55% | growth at 10 µM [21]: 59.8% | growth at 10 µM [22]: -75.6% | growth at 0.01 µM [23]: 99%

c1ccc(-c2nc(Nc3ccc(-c4nc5ccccc5[nH]4)cc3)nc(N3CCOCC3)n2)cc1
growth at 0.01 µM [1]: 93% | growth at 1 µM [2]: 93% | GI50 ([3]; read-out: GI50): 0.031 µM | LC50 ([3]; read-out: LC50): 31.2 µM | TGI ([3]; read-out: TGI): 0.601 µM | GI50 ([3]; read-out: pGI50 (converted)): 0.0309 µM | LC50 ([3]; read-out: pLC50 (converted)): 30.9 µM | TGI ([3]; read-out: pTGI (converted)): 0.603 µM | growth at 100 µM [4]: -80% | growth at 1 µM [5]: 54% | growth at 0.1 µM (HT-29): 108% | growth at 0.01 µM (MDA-MB-468): 96% | growth at 0.01 µM [6]: 96% | growth at 0.01 µM [7]: 105% | growth at 100 µM [8]: -90% | growth at 10 µM [9]: -61% | growth at 10 µM [10]: -58% | growth at 0.01 µM [11]: 100% | GI50 (NCI-H23; read-out: GI50): 2.07 µM | CC50 (NCI-H23; [24]): 68.7 µM | TGI (NCI-H23; read-out: TGI): 4.78 µM | GI50 (NCI-H23; read-out: pGI50 (converted)): 2.09 µM | CC50 (NCI-H23; [25]): 69.2 µM | TGI (NCI-H23; read-out: pTGI (converted)): 4.79 µM | growth at 10 µM [12]: -82.9% | growth at 10 µM [13]: -22.6% | growth at 10 µM [14]: -53% | growth at 1 µM [15]: 30% | growth at 0.01 µM [16]: 97% | GI50 ([17]; read-out: GI50): 1.42 µM | CC50 [17, 24]: 6.09 µM | TGI ([17]; read-out: TGI): 2.94 µM | GI50 ([17]; read-out: pGI50 (converted)): 1.41 µM | CC50 [17, 25]: 6.03 µM | TGI ([17]; read-out: pTGI (converted)): 2.95 µM | growth at 10 µM [18]: -58.1% | GI50 [19]: 1.41 µM | TGI [19]: 3.04 µM | CC50 [19]: 5.98 µM | growth at 10 µM [20]: -73% | growth at 10 µM [21]: -47.2% | growth at 10 µM [22]: -89% | growth at 0.01 µM [23]: 95%
